# Assay results as given in ChEMBL document CHEMBL3227992, “Glycerides as prodrugs. 1. Synthesis and antiinflammatory activity of 1,3-bis(alkanoyl)-2-(O-acetylsalicyloyl)glycerides (aspirin triglycerides)” (J Med Chem, 1979).
# The source made the active and inactive calls. The calls are words filed in the database; no cut-off is given here.
# Experiments:
# [1] = test system: Rattus norvegicus; assay: Antiinflammatory activity in Sprague-Dawley rat assessed as inhibition of carrageenin-induced hind paw swelling at 394 umol/kg, po administered 2 hrs prior to carrageenin challenge measured after 3 hrs by volumetric transducer analysis relative to aspirin; type: functional
# Method in brief: (§1)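 Male Sprague-Dawley rats (170-200 g) were fasted overnight with water ad libitum. Compounds were suspended in 0.5% (w/v) methylcellulose with a drop of Tween 80 and given orally 2 h before a subplantar injection of 0.1 mL of 1.5% carrageenin. Paw volume was read before and 3 h after injection by immersion in a mercury vessel linked to a volumetric transducer and polygraph.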
# [2] = test system: Plasma; assay: Prodrug conversion in rat plasma assessed as salicylate level at 594 umol/kg, po measured after 24 hrs; type: ADME, organism-based; conditions: in vivo
# Method in brief: (§2)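 Rats were dosed orally, with the glyceride given as an emulsion. Plasma salicylate was followed from 15 min to 24 h after dosing and reported as mean levels. Absorption was estimated by comparing mean areas under the plasma salicylate curves with those after aspirin.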
# [3] = test system: Rattus norvegicus; assay: Ulcerogenicity in Sprague-Dawley rat assessed as gastric lesions at 444 umol/kg, po; type: toxicity, organism-based, Stomach; conditions: in vivo
# Method in brief: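 Rats were fasted overnight and dosed orally with compound in 0.5% methylcellulose plus Tween 80. Stomachs were examined for gastric lesions by the Brodie and Hansen method. Lesion incidence counted animals with a lesion of 1 mm or longer, expressed relative to plain aspirin.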
# [4] = test system: Plasma; assay: Prodrug conversion in rat plasma assessed as salicylate level at 594 umol/kg, po measured after 15 mins; type: ADME, organism-based; conditions: in vivo, 0.25 h; method in brief: as §2
# [5] = test system: Plasma; assay: Prodrug conversion in rat plasma assessed as salicylate level at 1192 umol/kg, po administered as emulsified solution measured after 1 to 6 hrs; type: ADME, organism-based; conditions: in vivo; method in brief: as §2
# [6] = test system: Rattus norvegicus; assay: Antipyretic activity against yeast-induced fever in rat assessed as delay in onset of activity at 1068 umol/kg, po relative to aspirin; type: functional, organism-based
# [7] = Drug absorption in rat at 1192 umol/kg, po administered as emulsified solution; type: ADME, organism-based; conditions: in vivo, read-out: Drug absorption; method in brief: as §2
# [8] = test system: Plasma; assay: Prodrug conversion in rat plasma assessed as salicylate level at 1192 umol/kg, po administered as emulsified solution measured after 24 hrs; type: ADME, organism-based; conditions: in vivo; method in brief: as §2
# [9] = test system: Rattus norvegicus; assay: Antiinflammatory activity in Sprague-Dawley rat assessed as inhibition of carrageenin-induced hind paw swelling at 444 umol/kg, po administered 2 hrs prior to carrageenin challenge measured after 3 hrs by volumetric transducer analysis relative to aspirin; type: functional; method in brief: as §1
# [10] = test system: Rattus norvegicus; assay: Antipyretic activity against yeast-induced fever in rat assessed as prolonged duration of action at 1068 umol/kg, po relative to aspirin; type: functional, organism-based
# [11] = test system: Rattus norvegicus; assay: Antiinflammatory activity in Sprague-Dawley rat assessed as inhibition of carrageenin-induced hind paw swelling at 273 umol/kg, po administered 2 hrs prior to carrageenin challenge measured after 3 hrs by volumetric transducer analysis relative to aspirin; type: functional; method in brief: as §1
# [12] = test system: Rattus norvegicus; assay: Antiinflammatory activity in Sprague-Dawley rat assessed as inhibition of carrageenin-induced hind paw swelling at 323 umol/kg, po administered 2 hrs prior to carrageenin challenge measured after 3 hrs by volumetric transducer analysis relative to aspirin; type: functional; method in brief: as §1
smiles,measurement,setting,value
CCCCCCCC(=O)OCC(COC(=O)CCCCCCC)OC(=O)c1ccccc1OC(C)=O,inhibition in vivo at 394 µmol/kg,[1],60%
CC(=O)Oc1ccccc1C(=O)O [ASPIRIN],Drug metabolism,[2],24 µg/mL
same,Activity,[3],Toxic
same,Drug metabolism,[4],196 µg/mL
CCCCCCCCCC(=O)OCC(COC(=O)CCCCCCCCC)OC(=O)c1ccccc1OC(C)=O,Activity,[3],Non-toxic
same,Drug metabolism,[5],219 µg/mL
same,Activity,[6],Active
same,Fa,[7],100%
same,Drug metabolism,[8],61 µg/mL
same,inhibition in vivo at 444 µmol/kg,[9],80%
same,Activity,[10],Active
CCCCCCCCCCCCCCCC(=O)OCC(COC(=O)CCCCCCCCCCCCCCC)OC(=O)c1ccccc1OC(C)=O,inhibition in vivo at 273 µmol/kg,[11],12%
CC(=O)OCC(COC(C)=O)OC(=O)c1ccccc1OC(C)=O,Activity,[3],Toxic
same,inhibition in vivo at 444 µmol/kg,[9],48%
CCCCCCCCCCCC(=O)OCC(COC(=O)CCCCCCCCCCC)OC(=O)c1ccccc1OC(C)=O,inhibition in vivo at 323 µmol/kg,[12],44%
CCCC(=O)OCC(COC(=O)CCC)OC(=O)c1ccccc1OC(C)=O,Activity,[3],Non-toxic
same,inhibition in vivo at 444 µmol/kg,[9],92%
